Legend:
Jurkat-CN cells [1] = assay: PS exposure; type: cell-based, human; settings: 24 h
Procedure, shortened: (§1)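 Jurkat cells with Bak knocked down by RNA interference, and empty-vector controls (CN), were exposed to test compound for 24 h; cisplatin at 25 μM served as reference. Samples were diluted to 1 ml and read by flow cytometry.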

Jurkat-shBak cells [2] = assay: PS exposure; type: cell-based, human; settings: 24 h
Procedure, shortened: as §1

Jurkat-CN cells [3] = assay: Necrotic versus apoptotic cell death, Trypan blue staining and morphology; type: cell-based, human; settings: control Jurkat cells, 24 h
Procedure, shortened: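 Jurkat-CN (empty-vector) and Jurkat-shBak cells were treated with test compound or cisplatin for 24 h, then stained with Trypan blue. Stained cells were scored as necrotic. Unstained cells showing blebbing and/or chromatin condensation were scored as apoptotic. Values are mean ± SD of three independent experiments.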

Jurkat cells [4] = assay: Protection by antioxidants; type: cell-based, human; settings: 24 h, superoxide scavenger MnTBAP
Procedure, shortened: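 Jurkat cells were cultured for 24 h with test compound alone or together with MnTBAP (superoxide anion scavenger), glutathione or N-acetylcysteine. Collapse of mitochondrial transmembrane potential was measured at the end by flow cytometry. Values are mean ± SD of 4 independent experiments.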

PBMC from healthy donors = assay: Cytotoxicity, cell death by annexinV-PE labeling and flow cytometry, 24 h; type: cell-based, human; settings: 25 μM
Procedure, shortened: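 PBMC came from healthy donors, were freshly isolated by Ficoll-Paque density centrifugation and kept in complete RPMI 1640 medium. They were exposed to a range of test compound concentrations for 24 h. Positive cells were quantified by flow cytometry. Values are mean ± SD of three independent experiments.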

Jurkat-shBak cells [5] = assay: Necrotic versus apoptotic cell death, Trypan blue staining and morphology; type: cell-based, human; settings: 24 h
Jurkat cells [6] = assay: Cytotoxicity, cell death by annexinV-PE labeling and flow cytometry, 24 h; type: cell-based, human
Procedure, shortened: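 Jurkat (clone E6.1) in RPMI 1640 with 5% FCS, L-glutamine and penicillin/streptomycin, seeded at 3×10⁵ cells/ml. Cells were exposed to a range of test compound concentrations for 24 h. Fluorescent cells were counted by flow cytometry. Values are mean ± SD of three independent experiments.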

Jurkat cells [7] = assay: Growing potential after removal of compounds and NAC, Trypan blue counting; type: cell-based, human; settings: 24h treatment with compound alone, viable cells 24 h and 48 h after removal
Procedure, shortened: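 Jurkat cells were treated with test compound, with or without NAC, for 24 h. They were then washed and transferred to fresh medium. Total cell number and viability were measured 24 and 48 h after removal of compound and NAC, by Trypan blue staining and counting in a Neubauer haemocytometer. Values are mean ± SD of three independent experiments.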

[8] = cited from earlier work

Molecule	death of cells (Jurkat-CN cells [1]; 25 μM, Jurkat control (CN) cells)	sensitivity of Jurkat-shBak cells, in words (Jurkat-shBak cells [2])	type of cell death (necrosis versus apoptosis) (Jurkat-CN cells [3])	protection from toxicity by MnTBAP (Jurkat cells [4])	dead cells (PBMC from healthy donors)	type of cell death (necrosis versus apoptosis) (Jurkat-shBak cells [5])	cells bound annexin V-PE (Jurkat-CN cells [1]; 10 μM, control Jurkat cells)	IC50 (Jurkat cells [6])	killing of cells (Jurkat cells [6]; 25 μM)	growing potential after transfer to fresh medium (Jurkat cells [7])	time stable in solution [8]
N.N.[Cl][Pt][Cl] [cisplatin, reference compound]	around 60%	completely resistant									
[Au{κ^2-C,N-C6H4(PPh2=N(C6H5)-2}(P{Cp(m-C6H4-SO3Na)2} 3)Cl]PF6 [compound 3]		almost completely resistant	necrosis and apoptosis at similar levels	almost completely protected	33.5%	both apoptotic and necrotic cell death were prevented	around 50%	16.1 µM	96%	A fraction of cells	≤ 24 h
